pIC50: −log10 of the molar value. The source made the active and inactive calls. The calls are words filed in the database; no cut-off is given here.
Tests used:
HeLa [1] = experiment: Induction of cell cycle arrest in human HeLa cells assessed as downregulation of Cyclin A2 protein expression at 7 to 11 uM by western blot analysis; format: functional, cell-based; settings: dose 7-11 µM
Outline: (§1)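 Protein extracted from treated and untreated HeLa, BCA-quantified and normalised; SDS-PAGE, PVDF transfer, 5% skim milk block; primary antibodies 18 h at 4 °C, HRP secondary; chemiluminescent detection of Cdk-2, cyclin A2, cyclin B1, Cdc-25 with β-actin loading control.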

HeLa [2] = experiment: Induction of cell cycle arrest in human HeLa cells assessed as proportion of cell accumulation at G2 phase at 7 uM by propidium iodide staining based flow cytometry (reference value: 8.7%); format: functional
HeLa [3] = experiment: Induction of cell cycle arrest in human HeLa cells assessed as proportion of cell accumulation at S phase at 11 uM by propidium iodide staining based flow cytometry (reference value: 15.9%); format: functional
HeLa [4] = experiment: Antimetastatic activity in human HeLa cells assessed as downregulation of Ki67 expression at 3 to 6 uM incubated for 24 hrs by DAPI staining based immunofluorescence analysis; format: functional, cell-based; settings: dose 3-6 µM
Outline: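 HeLa, 7 × 10^3 cells/well, treated at two concentrations for 24 h; fixed in 4% paraformaldehyde 15–30 min at 37 °C, permeabilised with 0.1% Triton-X 10 min, blocked in 5% BSA/PBST 1 h; Ki67 primary antibody overnight, then secondary antibody and DAPI counterstain; fluorescence microscopy imaging, fluorescence intensity quantified; mean ± SD.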

HeLa [5] = experiment: Induction of apoptosis in human HeLa cells assessed as proportion of late apoptotic cells at 11 uM by AnnexinV-FITC/PI staining based FACS analysis (reference value: 14.5%); format: functional
HeLa [6] = experiment: Induction of apoptosis in human HeLa cells assessed as DNA fragmentation by measuring CH-deformation with enhanced peak at 1420 to 1440 cm^-1 at 7 to 11 uM incubated for 24 hrs by surface-enhanced Raman spectroscopic analysis; format: functional, cell-based; settings: dose 7-11 µM
Outline: (§2)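 DNA isolated from control and 7 or 11 μM-treated HeLa, mixed 8:2 with 40–45 nm gold nanoparticles as SERS substrate, 10 min incubation; confocal Raman with 633 nm laser at 5 mW, 600 g/mm grating, 3 cm−1 resolution, 3 accumulations of 5 s integration.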

HeLa [7] = experiment: Induction of apoptosis in human HeLa cells assessed as proportion of viable cells at 11 uM by AnnexinV-FITC/PI staining based FACS analysis (reference value: 77.7%); format: functional
HeLa [8] = experiment: Induction of apoptosis in human HeLa cells assessed as proportion of early apoptotic cells at 7 uM by AnnexinV-FITC/PI staining based FACS analysis (reference value: 4.5%); format: functional
SiHa = experiment: Antiproliferative activity against human SiHa cells assessed as inhibition of cell growth incubated for 24 hrs by MTT assay; format: functional, cell-based
Outline: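 Cervical squamous carcinoma cells were seeded at 8 × 10^3 cells per 100 μL and incubated 24 h before compound was added (5–100 μM). After 24 h exposure, cells were washed and given 0.5 mg/mL MTT in HBSS for 2–4 h at 37 °C in the dark. Formazan was solubilised in DMSO, absorbance read at 570 nm, and IC50 determined.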

HeLa [9] = experiment: Induction of apoptosis in human HeLa cells assessed as DNA fragmentation at 7 to 11 uM incubated for 24 hrs by ethidium bromide staining based agarose gel electrophoresis analysis; format: functional, cell-based; settings: dose 7-11 µM
Outline: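 HeLa treated at 7 and 11 μM; genomic DNA isolated by kit, quantified by nanodrop and normalised; run on 0.8% agarose at 80 V, stained with ethidium bromide; laddering imaged by gel documentation.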

HeLa [10] = experiment: Induction of apoptosis in human HeLa cells assessed as cells with compromised membrane by measuring increase in red fluorescence intensity at 7 to 11 uM by acridine orange/ethidium bromide dual staining based fluorescence microscopy; format: functional, cell-based; settings: dose 7-11 µM
Outline: (§3)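 HeLa exposed to 7 and 11 μM versus untreated control; live/dead staining either with acridine orange–ethidium bromide dual stain (fluorescence, FITC filter) or with APOPercentage dye (pink uptake, brightfield); imaged on inverted microscope.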

HeLa [11] = experiment: Induction of cell cycle arrest in human HeLa cells assessed as downregulation of Cdk2 protein expression at 7 to 11 uM by western blot analysis; format: functional, cell-based; settings: dose 7-11 µM; outline: as §1
HeLa [12] = experiment: Induction of mitochondrial membrane potential depolarization in human HeLa cells assessed as increase in JC-1 monomers by measuring increase in green fluorescence intensity at 7 to 11 uM incubated for 24 hrs by JC-1 staining based fluorescence microscopic analysis; format: functional, cell-based; settings: dose 7-11 µM
Outline: (§4)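 HeLa treated for 24 h, then stained with JC-1 dye; red aggregate and green monomer fluorescence imaged on inverted microscope with FITC filter; aggregate-to-monomer ratio calculated relative to control; mean ± SD; scale bar 50 μm.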

HeLa [13] = experiment: Induction of cell cycle arrest in human HeLa cells assessed as proportion of cell accumulation at subG0 phase at 11 uM by propidium iodide staining based flow cytometry (reference value: 7.6%); format: functional
HeLa [14] = experiment: Induction of apoptosis in human HeLa cells assessed as cells with impaired membrane by measuring increase in pink colour intensity at 7 to 11 uM by APOP staining based microscopy; format: functional, cell-based; settings: dose 7-11 µM; outline: as §3
MDA-MB-231 = experiment: Antiproliferative activity against human MDA-MB-231 cells assessed as inhibition of cell growth incubated for 24 hrs by MTT assay; format: functional, cell-based; settings: MDA-MB-231, 24 h
Outline: (§5)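 Cells kept in DMEM with 10% FBS and 1% antibiotic-antimycotic at 37 °C and 5% CO2. Seeded at 8 × 10^3 cells per 100 μL and left 24 h, then exposed 24 h to 5, 10, 20, 50 or 100 μM. MTT at 0.5 mg/mL in HBSS was added for 2–4 h at 37 °C in the dark. Formazan was dissolved in DMSO, A570 was read, and IC50 was derived.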

HeLa [15] = experiment: Inhibition of colony formation in human HeLa cells assessed as decrease in number of colonies formed at 3 to 6 uM incubated for 9 days by crystal violet staining based microscopic analysis; format: functional, cell-based; settings: dose 3-6 µM, time 9.0 day
Outline: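 HeLa seeded at 1 × 10^3 cells in 6-well plates; after attachment treated at 3 and 6 μM and grown 9 days at 37 °C; fixed in 70% methanol, stained with 0.3% crystal violet, PBS-washed; colonies imaged and counted by image analysis.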

HeLa [16] = experiment: Induction of apoptosis in human HeLa cells assessed as proportion of late apoptotic cells at 7 uM by AnnexinV-FITC/PI staining based FACS analysis (reference value: 14.5%); format: functional
HeLa [17] = experiment: Induction of apoptosis in human HeLa cells assessed as fold increase in caspase-3 activation at 7 to 11 uM by fluorometric assay relative to control; format: functional; settings: dose 7-11 µM
Outline: (§6)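 HeLa seeded at 3 × 10^6 in 6-well plates, treated at 7 and 11 μM; caspase-3, -8 and -9 activity each measured by fluorometric kit per manufacturer's protocol; fluorescence read at ex 400 nm / em 505 nm; fold change versus control; mean ± SD.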

HeLa [18] = experiment: Antiproliferative activity against human HeLa cells assessed as inhibition of cell growth incubated for 24 hrs by MTT assay; format: functional, cell-based; outline: as §5
HeLa [19] = experiment: Induction of apoptosis in human HeLa cells assessed as increase in number of cells with condensed nucleic acids at 7 to 11 uM incubated for 24 hrs by Hoechst 33342 staining based fluorescence light microscopy; format: functional, cell-based; settings: dose 7-11 µM
Outline: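 HeLa, 7 × 10^3 cells/well, treated 24 h at 7 and 11 μM; stained with Hoechst 33342 (1 μg mL−1 in PBS); condensed nuclei imaged through DAPI filter on inverted fluorescence microscope.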

HeLa [20] = experiment: Induction of cell cycle arrest in human HeLa cells assessed as proportion of cell accumulation at subG0 phase at 7 uM by propidium iodide staining based flow cytometry (reference value: 7.6%); format: functional
HeLa [21] = experiment: Induction of apoptosis in human HeLa cells assessed as increase in caspase-9 activation at 7 to 11 uM by fluorometric assay; format: functional, cell-based; settings: dose 7-11 µM; outline: as §6
HeLa [22] = experiment: Induction of cell cycle arrest in human HeLa cells assessed as downregulation of Cdc25 protein expression at 7 to 11 uM by western blot analysis; format: functional, cell-based; settings: dose 7-11 µM; outline: as §1
PANC-1 = experiment: Antiproliferative activity against human PANC-1 cells assessed as inhibition of cell growth incubated for 24 hrs by MTT assay; format: functional, cell-based; settings: PANC-1, 24 h; outline: as §5
HeLa [23] = experiment: Induction of apoptosis in human HeLa cells assessed as proportion of early apoptotic cells at 11 uM by AnnexinV-FITC/PI staining based FACS analysis (reference value: 4.5%); format: functional
HeLa [24] = experiment: Induction of apoptosis in human HeLa cells assessed as proportion of necrotic cells at 7 uM by AnnexinV-FITC/PI staining based FACS analysis (reference value: 3.4%); format: functional
HeLa [25] = experiment: Induction of cell cycle arrest in human HeLa cells assessed as proportion of cell accumulation at S phase at 7 uM by propidium iodide staining based flow cytometry (reference value: 15.9%); format: functional
HeLa [26] = experiment: Antimetastatic activity in human HeLa cells assessed as inhibition of cell migration at 3 to 6 uM measured after 24 to 48 hrs by scratch wound assay; format: functional, cell-based; settings: dose 3-6 µM, time 24-48 hrs
Outline: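 HeLa monolayer formed 24 h after seeding, scratched with a pipette tip and washed with PBS; treated at 3 and 6 μM, untreated cells as control; wound imaged at 0, 24 and 48 h; percentage wound closure/area measured by image analysis.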

HeLa [27] = experiment: Induction of cell cycle arrest in human HeLa cells assessed as proportion of cell accumulation at G1 phase at 11 uM by propidium iodide staining based flow cytometry (reference value: 67.7%); format: functional
HeLa [28] = experiment: Induction of apoptosis in human HeLa cells assessed as increase in caspase-8 activation at 7 to 11 uM by fluorometric assay; format: functional, cell-based; settings: dose 7-11 µM; outline: as §6
HeLa [29] = experiment: Induction of cell cycle arrest in human HeLa cells assessed as proportion of cell accumulation at G1 phase at 7 uM by propidium iodide staining based flow cytometry (reference value: 67.7%); format: functional
A549 = experiment: Antiproliferative activity against human A549 cells assessed as inhibition of cell growth incubated for 24 hrs by MTT assay; format: functional, cell-based; settings: A549, 24 h; outline: as §5
HeLa [30] = experiment: Induction of apoptosis in human HeLa cells assessed as proportion of necrotic cells at 11 uM by AnnexinV-FITC/PI staining based FACS analysis (reference value: 3.4%); format: functional
HeLa [31] = experiment: Induction of apoptosis in human HeLa cells assessed as DNA fragmentation by measuring less intense peak for deoxyribose variation (1460-65 cm^-1) at 7 to 11 uM incubated for 24 hrs by surface-enhanced Raman spectroscopic analysis; format: functional, cell-based; settings: dose 7-11 µM; outline: as §2
HeLa [32] = experiment: Induction of cell cycle arrest in human HeLa cells assessed as downregulation of Cyclin B1 protein expression at 7 to 11 uM by western blot analysis; format: functional, cell-based; settings: dose 7-11 µM; outline: as §1
HeLa [33] = experiment: Induction of cell cycle arrest in human HeLa cells assessed as proportion of cell accumulation at G2 phase at 11 uM by propidium iodide staining based flow cytometry (reference value: 8.7%); format: functional
HeLa [34] = experiment: Induction of mitochondrial membrane potential depolarization in human HeLa cells assessed as decrease in JC-1 aggregate to monomer ratio at 7 to 11 uM incubated for 24 hrs by JC-1 staining based fluorescence microscopic analysis; format: functional, cell-based; settings: dose 7-11 µM; outline: as §4
HeLa [35] = experiment: Induction of apoptosis in human HeLa cells assessed as proportion of viable cells at 7 uM by AnnexinV-FITC/PI staining based FACS analysis (reference value: 77.7%); format: functional
[36] = Cytotoxicity against human MCF-10A cells assessed as inhibition of cell growth incubated for 24 hrs by MTT assay; format: toxicity, cell-based
Outline: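 Non-tumorigenic breast epithelial line grown in MEGM with 5% horse serum at 37 °C and 5% CO2. Plated at 8 × 10^3 cells per well and treated 24 h later for 24 h at 5–100 μM. MTT (0.5 mg/mL in HBSS) was applied for 2–4 h at 37 °C in the dark, then DMSO. Read at 570 nm for IC50.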

## C[C@@H](C[C@@H](O)[C@@H]1OC1(C)C)[C@@H]1CC[C@]2(C)C3=CC[C@H]4C(C)(C)C(=O)CC[C@]4(C)[C@H]3CC[C@@]12C
HeLa [1]
  Activity: Active
HeLa [2]
  Activity: 5.4%
HeLa [3]
  Activity: 9.8%
HeLa [4]
  Activity: Active
HeLa [5]
  Activity: 50.1%
HeLa [6]
  Activity: Active
HeLa [7]
  Activity: 29.6%
HeLa [8]
  Activity: 50.9%
SiHa
  pIC50: 4.79
HeLa [9]
  Activity: Active
HeLa [10]
  Activity: Active
HeLa [11]
  Activity: Active
HeLa [12]
  Activity: Active
HeLa [13]
  Activity: 39.5%
HeLa [14]
  Activity: Active
MDA-MB-231
  pIC50: 4.62
HeLa [15]
  inhibition: Dose-dependent-effect
HeLa [16]
  Activity: 10.1%
HeLa [17]
  fold change (FC): 3
HeLa [18]
  pIC50: 4.93
HeLa [19]
  Activity: Active
HeLa [20]
  Activity: 25.6%
HeLa [21]
  Activity: Active
HeLa [22]
  Activity: Active
PANC-1
  pIC50: 4.78
HeLa [23]
  Activity: 15.8%
HeLa [24]
  Activity: 0.7%
HeLa [25]
  Activity: 4.9%
HeLa [26]
  Activity: Active
HeLa [27]
  Activity: 44.1%
HeLa [28]
  Activity: Active
HeLa [29]
  Activity: 64%
A549
  pIC50: 4.51
HeLa [30]
  Activity: 4.5%
HeLa [31]
  Activity: Active
HeLa [32]
  Activity: Active
HeLa [33]
  Activity: 6.2%
HeLa [34]
  Activity: Active
HeLa [35]
  Activity: 38.3%
[36]
  IC50 at 24 h: 83.3 µM

Source: ChEMBL document CHEMBL6083205, “A comprehensive apoptotic assessment of niloticin in cervical cancer cells: a tirucallane-type triterpenoid from Aphanamixis polystachya (Wall.) Parker” (RSC Med Chem, 2024)
